From ChEMBL document CHEMBL1799919, “Design, synthesis, biological evaluation, and structure-activity relationships of substituted phenyl 4-(2-oxoimidazolidin-1-yl)benzenesulfonates as new tubulin inhibitors mimicking combretastatin A-4” (J Med Chem, 2011)
Active and inactive are the calls of the source. No cut-off for these calls is given here.

Columns and labels:
M21 [1] = assay: Cell cycle arrest in human M21 cells assessed as accumulation at G0/G1 phase at 5 times IC50 after 24 hrs using propidium iodide staining by flow cytometric analysis (reference value: 61%); assay type: functional
[2] = Antiproliferative activity against mouse B16F0 cells after 48 hrs by sulforhodamine B assay; assay type: functional, cell-based; conditions: B16F0, 48 h
CEM-VLB = assay: Resistant ratio of IC50 for multidrug-resistant human CEM-VLB cells to IC50 for human CEM cells; assay type: functional
How it was run: (§1)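 Ratio of the IC50 in the resistant line (CEM-VLB, CHO-TAX 5-6 or CHO-VV 3-2) to the IC50 in its parental line (CEM or CHO).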

CHO = assay: Antiproliferative activity against CHO cells after 48 hrs by sulforhodamine B assay; assay type: functional, cell-based; conditions: Cricetulus griseus
HT-29 = assay: Antiproliferative activity against human HT-29 cells after 48 hrs by sulforhodamine B assay; assay type: functional, cell-based; conditions: HT-29, 48 h
CHO-TAX 5-6 [3] = assay: Resistant ratio of IC50 for paclitaxel-resistant CHO-TAX 5-6 cells to IC50 for CHO cells; assay type: functional, Cricetulus griseus; how it was run: as §1
[4] = Antiproliferative activity against multidrug-resistant human CEM/VLB cells after 48 hrs by sulforhodamine B assay; assay type: functional
K562 = assay: Antiproliferative activity against human K562 cells after 48 hrs by sulforhodamine B assay; assay type: functional, cell-based; conditions: K562, 48 h
L1210 = assay: Antiproliferative activity against mouse L1210 cells after 48 hrs by sulforhodamine B assay; assay type: functional, cell-based; conditions: L1210, 48 h
CHO-TAX 5-6 [5] = assay: Antiproliferative activity against paclitaxel-resistant CHO-TAX 5-6 cells after 48 hrs by sulforhodamine B assay; assay type: functional, cell-based; conditions: Cricetulus griseus, CHO-TAX 5-6, 48 h
MCF7 = assay: Antiproliferative activity against human MCF7 cells after 48 hrs by sulforhodamine B assay; assay type: functional, cell-based; conditions: MCF7, 48 h
HT-1080 [6] = assay: Antiproliferative activity against human HT1080 cells after 48 hrs by sulforhodamine B assay; assay type: functional, cell-based; conditions: HT-1080, 48 h
CHO-VV 3-2 = assay: Antiproliferative activity against colchicine- and vinblastine-resistant CHO-VV 3-2 cells after 48 hrs by sulforhodamine B assay; conditions: Cricetulus griseus, CHO-VV 3-2, 48 h
M21 [7] = assay: Cell cycle arrest in human M21 cells assessed as accumulation at S phase at 5 times IC50 after 24 hrs using propidium iodide staining by flow cytometric analysis (reference value: 30%); assay type: functional
[8] = Toxicity against fertilized chicken embryo assessed as mortality at 3 ug per egg, iv by CAM assay; assay type: organism-based, Gallus gallus; conditions: in vivo, read-out: Activity
How it was run: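 Fertilized chicken eggs incubated 10 days with automatic turning, then static. HT-1080 cells (3.5 × 10^5 cells/egg) grafted onto exposed CAM. On day 11, drug in DMSO diluted into cremophor/ethanol/PBS (6.25/6.25/87.5 v/v) excipient, DMSO below 0.5%, 100 μL injected iv into 10-12 eggs. Eggs incubated to day 17, dead embryos counted. Untreated eggs used for normalization. Two independent experiments, at least 10 eggs each.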

HT-1080 [9] = assay: Antivasculogenic activity against human HT1080 cells xenografted in chicken chorioallantoic membrane assessed as inhibition of tumor growth at 3 ug per egg, iv measured on day 14 by CAM assay; assay type: functional
CCRF-CEM = assay: Antiproliferative activity against human CEM cells after 48 hrs by sulforhodamine B assay; assay type: functional, cell-based
M21 [10] = assay: Antiproliferative activity against human M21 cells after 48 hrs by sulforhodamine B assay; assay type: functional, cell-based; conditions: M21, 48 h
M21 [11] = assay: Disruption of cytoskeleton microtubule structure of human M21 cells at 5 times IC50 after 16 hrs by indirect immunofluorescence assay; assay type: functional, cell-based
How it was run: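 Fixed in 3.7% formaldehyde, permeabilized with saponin, and stained with anti-β-tubulin (TUB 2.1), Alexa-488 secondary and DAPI. Microtubule structure scored by fluorescence microscopy.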

SK-OV-3 = assay: Antiproliferative activity against human SKOV3 cells after 48 hrs by sulforhodamine B assay; assay type: functional, cell-based; conditions: SK-OV-3, 48 h
M21 [12] = assay: Cell cycle arrest in human M21 cells assessed as accumulation at G2/M phase at 5 times IC50 after 24 hrs using propidium iodide staining by flow cytometric analysis (reference value: 9%); assay type: functional
[13] = Antiproliferative activity against mouse P388D1 cells after 48 hrs by sulforhodamine B assay; assay type: functional, cell-based; conditions: P388D1, 48 h
MDA-MB-231 [14] = assay: Antiproliferative activity against human MDA-MB-231 cells after 48 hrs by sulforhodamine B assay; assay type: functional, cell-based; conditions: MDA-MB-231, 48 h
DU-145 = assay: Antiproliferative activity against human DU145 cells after 48 hrs by sulforhodamine B assay; assay type: functional, cell-based; conditions: DU-145, 48 h
MDA-MB-231 [15] = assay: Displacement of N,N'-ethylenebis(iodoacetamide) from colchicine-binding site of beta-tubulin in human MDA-MB-231 cells at 1000 times IC50 preincubated for after 2 hrs before N,N'-ethylenebis(iodoacetamide) addition measured after 1.5 hrs by chemiluminescence assay; assay type: cell-based
How it was run: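 EBI (100 μM final) added for 1.5 h at 37 °C; controls received 0.5% DMSO. Lysates (20 μg protein) run on 10% SDS-PAGE and blotted with anti-β-tubulin (TUB 2.1). β-tubulin–EBI adduct band detected by ECL.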

| Structure (SMILES) | Activity (M21 [1]) | IC50 [2] | Ratio IC50 (CEM-VLB) | IC50 (CHO) | IC50 (HT-29) | Ratio IC50 (CHO-TAX 5-6 [3]) | IC50 [4] | IC50 (K562) | IC50 (L1210) | IC50 (CHO-TAX 5-6 [5]) | IC50 (MCF7) | IC50 (HT-1080 [6]) | IC50 (CHO-VV 3-2) | Activity (M21 [7]) | mortality [8] | Activity (HT-1080 [9]) | IC50 (CCRF-CEM) | IC50 (M21 [10]) | Activity (M21 [11]) | IC50 (SK-OV-3) | also measured |
| --- | --- | --- | --- | --- | --- | --- | --- | --- | --- | --- | --- | --- | --- | --- | --- | --- | --- | --- | --- | --- | --- |
| O=C1NCCN1c1ccc(S(=O)(=O)Oc2cc(Cl)cc(Cl)c2)cc1 | 1% | 41 nM | 1.2 | 17 nM | 10 nM | 0.36 | 19 nM | 7.2 nM | 9.6 nM | 6.1 nM | 18 nM | 18 nM | 20 nM | 20% | 29% | inactive | 16 nM | 8.2 nM | Active | 16 nM | Activity (M21 [12]): 79%; IC50 [13]: 7.4 nM; IC50 (MDA-MB-231 [14]): 26 nM; IC50 (DU-145): 66 nM; inhibition (MDA-MB-231 [15]): Active |
| CCOc1cccc(OS(=O)(=O)c2ccc(N3CCNC3=O)cc2)c1 | 2% | 65 nM | 1.6 | 32 nM | 18 nM | 0.38 | 32 nM | 18 nM | 19 nM | 12 nM | 19 nM | 34 nM | 39 nM | 20% | 13% | Active | 20 nM | 12 nM | Active | 42 nM | Activity (M21 [12]): 78%; IC50 [13]: 20 nM; IC50 (MDA-MB-231 [14]): 55 nM; IC50 (DU-145): 72 nM; inhibition (MDA-MB-231 [15]): Active |
| Cc1ccc(C)c(OS(=O)(=O)c2ccc(N3CCNC3=O)cc2)c1 | 3% | 49 nM | 1.2 | 18 nM | 10 nM | 0.78 | 23 nM | 18 nM | 21 nM | 14 nM | 14 nM | 24 nM | 21 nM | 20% | 13% | Active | 19 nM | 8.5 nM | Active | 29 nM | Activity (M21 [12]): 77%; IC50 [13]: 19 nM; IC50 (MDA-MB-231 [14]): 69 nM; IC50 (DU-145): 57 nM; inhibition (MDA-MB-231 [15]): Active |
| O=C1NCCN1c1ccc(S(=O)(=O)Oc2c(F)cccc2F)cc1 | 5% | 91 nM | 1.3 | 73 nM | 29 nM | 0.52 | 87 nM | 65 nM | 67 nM | 38 nM | 32 nM | 65 nM | 74 nM | 33% | 13% | Active | 68 nM | 15 nM | Active | 72 nM | Activity (M21 [12]): 62%; IC50 [13]: 76 nM; IC50 (MDA-MB-231 [14]): 100 nM; IC50 (DU-145): 170 nM; inhibition (MDA-MB-231 [15]): Active |
| COc1cc(OC)cc(OS(=O)(=O)c2ccc(N3CCNC3=O)cc2)c1 | 1% | 25 nM | 1.3 | 7.3 nM | 8 nM | 0.71 | 9.2 nM | 7.5 nM | 6.4 nM | 5.2 nM | 10 nM | 8.2 nM | 15 nM | 24% | 10% | 56% | 7.1 nM | 4.3 nM | Active | 6.8 nM | Activity (M21 [12]): 75%; IC50 [13]: 7.8 nM; IC50 (MDA-MB-231 [14]): 14 nM; IC50 (DU-145): 25 nM; inhibition (MDA-MB-231 [15]): Active |
| O=C1NCCN1c1ccc(S(=O)(=O)Oc2ccc(F)cc2)cc1 | 51% | 250 nM | 1.4 | 230 nM | 120 nM | 0.37 | 270 nM | 180 nM | 140 nM | 86 nM | 170 nM | 190 nM | 260 nM | 21% | 29% | inactive | 200 nM | 89 nM | Active | 210 nM | Activity (M21 [12]): 28%; IC50 [13]: 240 nM; IC50 (MDA-MB-231 [14]): 360 nM; IC50 (DU-145): 550 nM; inhibition (MDA-MB-231 [15]): Active |
| O=C1NCCN1c1ccc(S(=O)(=O)Oc2cccc(Cl)c2)cc1 | 2% | 46 nM | 1.2 | 18 nM | 15 nM | 0.52 | 20 nM | 16 nM | 17 nM | 9.3 nM | 13 nM | 19 nM | 20 nM | 19% | 0% | 46% | 17 nM | 9.2 nM | Active | 22 nM | Activity (M21 [12]): 79%; IC50 [13]: 19 nM; IC50 (MDA-MB-231 [14]): 45 nM; IC50 (DU-145): 58 nM; inhibition (MDA-MB-231 [15]): Active |
